Experimental data gathered from unrelated publications.
Compare with care: the assays were run in different laboratories.
CYP1A2: Cytochrome P450 1A2 (CYP1A2, Homo sapiens, UniProt P05177)

Compound	tested on	assay	test system	setting	endpoint	result
CN(C)C(=O)c1cc2cnc(Nc3ccc(-c4ccc5c(=O)cc(N6CCOCC6)oc5c4)cc3)nc2n1C1CCCC1.Cl			BALB/c mouse, plasma	oral, 20 mg/kg	Cmax	3300 ng/mL
OC[C@H]1O[C@@H](c2cc(Cc3ccc(C4CC4)cc3)c(Cl)c3c2CCO3)[C@H](O)[C@@H](O)[C@@H]1O			human, plasma	oral, 0.3 mg, single dose, fasted	Vd/F	167 L
N#Cc1cccc(-c2ccc3ncc(-c4cc(F)cc(F)c4)c(N4CCC(N)CC4)c3c2)c1O			human, plasma	oral, 20 mg, single dose	Vd/F	300 L
C[C@@H](Oc1ccc(S(C)(=O)=O)cc1C(=O)N1C[C@@H]2C[C@]2(c2cc(C(F)(F)F)on2)C1)C(F)(F)F			human, plasma	oral, 10 mg, single dose, fasted	Vd/F	273 L
NS(=O)(=O)c1ccc(-c2ccc(Nc3ccncc3)cc2)cc1	BHK-21	cell growth or viability, MTT		100 µM	viability	76%
COC(=O)N[C@H](C(=O)N1CCC[C@H]1c1nc(-c2ccc3c(c2)O[C@@H](c2ccccc2)n2c-3cc3cc(-c4c[nH]c([C@@H]5CCCN5C(=O)[C@@H](NC(=O)OC)C(C)C)n4)ccc32)c[nH]1)C(C)C	BHK-21	cell growth or viability, CCK-8		48 h	CC50	> 600 µM
CC(=O)O[C@@H]1[C@@H](O)[C@H](O[C@H]2CC[C@]34C[C@]35CC[C@]3(C)[C@@H]([C@@]6(C)CC[C@@H](C(C)(C)O)O6)[C@@H](O)C[C@@]3(C)[C@@H]5C[C@H](O[C@@H]3O[C@H](CO)[C@@H](O)[C@H](O)[C@H]3O)[C@H]4C2(C)C)OC[C@H]1O	CYP1A2	enzyme activity, inhibitor	human, liver microsomes		IC50	> 200 µM
C#CCC(Cc1cnc2nc(N)nc(N)c2n1)c1ccc(C(=O)N[C@@H](CCC(=O)O)C(=O)O)cc1 (some centres unmarked)	BHK-21	cell growth or viability, CCK-8		48 h	CC50	104 µM
COc1ccc2c(c1)CN(C(=O)CCN1CCC(Cc3ccccc3)CC1)CC[S@@+]2[O-]			male human, plasma	intravenous, 0.15 mg/kg, healthy volunteers	Vd	86.7 L
CC(=O)O[C@H]1[C@H](O[C@H]2CC[C@]34C[C@]35CC[C@]3(C)[C@@H]([C@@]6(C)CC[C@@H](C(C)(C)O)O6)[C@@H](O)C[C@@]3(C)[C@@H]5C[C@H](O[C@@H]3O[C@H](CO)[C@@H](O)[C@H](O)[C@H]3O)[C@H]4C2(C)C)OC[C@@H](O)[C@@H]1O	CYP1A2	enzyme activity, inhibitor	human, liver microsomes		IC50	> 200 µM
O=C1C(=O)c2cccnc2-c2ncccc21.O=C1C(=O)c2cccnc2-c2ncccc21.O=C1C(=O)c2cccnc2-c2ncccc21.[Cu+2].[O-][Cl+3]([O-])([O-])[O-].[O-][Cl+3]([O-])([O-])[O-]	Vero	cell growth or viability, MTT		72 h	CC50	> 200 µM
NS(=O)(=O)c1ccc(-c2ccc(Nc3ccc(F)c(Cl)c3)cc2)cc1	BHK-21	cell growth or viability, MTT		100 µM	viability	75%
CCCSc1ccc2nc(NC(=O)OC)[nH]c2c1	Vero	cell growth or viability, MTT		72 h	CC50	> 200 µM
CC[C@H](C)[C@@H]([C@@H](CC(=O)N1CCC[C@H]1[C@H](OC)[C@@H](C)C(=O)N[C@@H](Cc1ccccc1)C(=O)NCCCO)OC)N(C)C(=O)[C@@H](NC(=O)[C@H](C(C)C)N(C)C)C(C)C	Cytochrome P450 3A4 (CYP3A4, Homo sapiens, UniProt P08684)	enzyme activity, inhibitor	human, liver microsomes		IC50	43.6 µM
